Data taken from ChEMBL document CHEMBL3351951, “2-Octadecynoic acid as a dual life stage inhibitor of Plasmodium infections and plasmodial FAS-II enzymes” (Bioorg Med Chem Lett, 2014).
Values after ≈ are worked out from the molar mass of the structure shown. Active and inactive are the calls of the source. The calls are words filed in the database; no cut-off is given here.

What was measured:
[1] = Inhibition of Plasmodium falciparum FabI
Outline: (§1)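 Recombinant P. falciparum FAS-II enzymes (FabI, FabZ, FabG) were assayed for inhibition. IC50 values (μg/ml) are the average of at least two independent assays run in duplicate.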

Danio rerio [2] = species on record: Danio rerio; experiment: Hepatotoxicity in zebrafish larvae at 300 uM measured during 3 to 6 days of post-fertilization; format: organism-based; conditions: in vivo
Outline: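 Larvae with DsRed-fluorescent livers were exposed from 3 to 6 dpf; vehicle was 1% DMSO. At 6 dpf, livers were photographed under a stereomicroscope and scored as normal, reduced fluorescence, reduced size, enlarged or absent. Paracetamol 300 μM served as the positive control.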

Plasmodium berghei [3] = experiment: Antimalarial activity against liver stage of Plasmodium berghei infected in human Huh7 cells assessed as reduction in parasite load treated after 2 hrs of infection for 46 hrs by luciferase assay; format: functional, organism-based; conditions: Huh-7, Liver
Outline: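 Huh7 hepatoma cells infected with luciferase-expressing P. berghei sporozoites. Parasite load measured by luciferase signal at 44 hpi (48 hpi in the figure legend) and expressed as percent of control. IC50 is the average of at least two independent assays run in duplicate.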

[4] = Inhibition of Plasmodium falciparum FabZ; outline: as §1
[5] = Inhibition of Plasmodium falciparum FabG; outline: as §1
Danio rerio [6] = species on record: Danio rerio; experiment: Hepatotoxicity in zebrafish larvae during 3 to 6 days of post-fertilization; format: organism-based; conditions: in vivo
Outline: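 Larvae with DsRed-fluorescent livers are exposed from 3 dpf for 3 days, at a range of concentrations up to each compound's maximum tolerated concentration. Vehicle is 1% DMSO, and paracetamol 300 μM is the positive control. At 6 dpf, livers are imaged and scored as normal, reduced fluorescence, reduced size, enlarged or absent.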

[7] = Cytotoxicity against human HuH7 cells assessed as cell viability by Alamar Blue assay; format: cell-based; conditions: huh-7
Outline: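 Host-cell viability was measured in the same P. berghei-infected Huh7 wells. Cells were treated from 2 hpi, and Alamar Blue fluorescence was read at the time of infection analysis (48 hpi). Cell confluency is reported in arbitrary units.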

L6 = experiment: Cytotoxicity against rat L6 cells; format: cell-based
Plasmodium berghei [8] = experiment: Antimalarial activity against liver stage of GFP-expressing Plasmodium berghei infected in human Huh7 cells assessed as reduction in parasite load treated after 2 hrs of infection for 46 hrs by confocal microscopy; format: functional, organism-based; conditions: Huh-7
Outline: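 Huh7 hepatoma cells infected with GFP-expressing P. berghei sporozoites. Treated at 2 hpi for 46 h at single fixed concentrations; vehicle DMSO 0.4%. Cells fixed in 4% PFA. Exo-erythrocytic forms immunolabelled with anti-PbHsp70 and an Alexa-488 secondary antibody; nuclei stained with Hoechst. Imaged by confocal microscopy.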

Plasmodium falciparum = experiment: Antimalarial activity against blood stage of multidrug-resistant Plasmodium falciparum K1 after 72 hrs by [3H]hypoxanthine incorporation assay; format: functional, organism-based
Outline: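 Blood-stage P. falciparum K1 growth is measured by 3H-hypoxanthine incorporation. IC50 is given in μg/ml as the mean of at least two independent assays, each run in duplicate.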

[9] = Critical micelle concentration of the compound in 1X phosphate-buffered saline containing rhodamine 6G at 2.5 x 10^-6 M by spectrophotometry; format: ADME; conditions: buffer

Row | Compound | IC50 [1] | IC50 (Plasmodium berghei [3]) | IC50 [4] | IC50 [5] | MTD (Danio rerio [6]) | other results
1 | Oc1cc(Cl)ccc1Oc1ccc(Cl)cc1Cl [TRICLOSAN] | 0.015 µg/mL (≈ 0.0518 µM) |  |  |  |  | 
2 | CC(=O)Nc1ccc(O)cc1 [ACETAMINOPHEN] |  |  |  |  |  | Activity (Danio rerio [2]): Toxic
3 | CCCCCCCCCCCCCCCC(=O)O [PALMITIC ACID] | > 100 µg/mL | > 25 µg/mL | > 100 µg/mL | > 100 µg/mL | 700 µM | 
4 | CCCCCCCCCCCC#CC(=O)O | 1.2 µg/mL (≈ 5.35 µM) | 2.87 µg/mL (≈ 12.8 µM) | 3.5 µg/mL (≈ 15.6 µM) | 5.5 µg/mL (≈ 24.5 µM) | 1.2 µM | Activity [7]: Non-toxic
5 | COc1cc([C@@H]2c3cc4c(cc3[C@H](O)[C@H]3COC(=O)[C@H]23)OCO4)cc(OC)c1OC [PODOFILOX] |  |  |  |  |  | IC50 (L6): 0.02 µg/mL (≈ 0.0483 µM)
6 | CCCCCCCCCCCCCCCC#CC(=O)O | 0.3 µg/mL (≈ 1.07 µM) | 0.34 µg/mL (≈ 1.21 µM) | 0.28 µg/mL (≈ 0.998 µM) | 0.8 µg/mL (≈ 2.85 µM) | 1 µM | Activity [7]: Non-toxic; inhibition (Plasmodium berghei [8]): Active; IC50 (Plasmodium falciparum): 6 µg/mL (≈ 21.4 µM); CMC [9]: 50 µg/mL
7 | O=C(O[C@@H]1Cc2c(O)cc(O)cc2O[C@@H]1c1cc(O)c(O)c(O)c1)c1cc(O)c(O)c(O)c1 [EPIGALOCATECHIN GALLATE] |  |  | 0.03 µg/mL (≈ 0.0654 µM) | 0.2 µg/mL (≈ 0.436 µM) |  | 
